Consider four molecules from ChEMBL document CHEMBL4229560, “Increasing C-Terminal Hydrophobicity Improves the Cell Permeability and Antiproliferative Activity of PACE4 Inhibitors against Prostate Cancer Cell Lines” (J Med Chem, 2018).

For series [1], the species on record is Homo sapiens. The experiment in a line: Selectivity ratio of Ki for recombinant human furin to Ki for recombinant human PACE4. An outline of the steps:
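Ki values came from human recombinant enzymes expressed in S2 insect cells. Furin was assayed in 100 mM HEPES pH 7.5, 1 mM CaCl2, 1 mM β-mercaptoethanol and 1.8 g/L BSA. PACE4 was assayed in 20 mM Bis-Tris pH 6.5, 1 mM CaCl2 and 1.8 g/L BSA. Substrate was pERTKR-AMC at 100 µM, with inhibitor at 0–10 µM. Fluorescence (ex 370/em 460 nm) was read for 1 h, and Ki derived by Cheng-Prusoff.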

Series [2] has as its target Furin (Homo sapiens, UniProt P09958). As to the kind of experiment: Inhibition of recombinant human furin expressed in S2 insect cells using pyroGlu-Arg-Thr-Lys-Arg-AMC peptide as substrate after 1 hr by spectrofluorometry. The essentials: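 Furin was human recombinant from S2 insect cells, purified. Buffer 100 mM HEPES pH 7.5, 1 mM CaCl2, 1 mM β-mercaptoethanol, 1.8 g/L BSA. Substrate 100 µM per well, inhibitors 0–10 µM, 2 units enzyme. Real-time fluorescence (ex 370/em 460 nm) over 1 h. Ki by Cheng–Prusoff; duplicate or triplicate.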

The subject of series [3] is DU-145. As to the kind of experiment: Antiproliferative activity against human DU145 cells after 72 hrs by MTT assay. The format is functional, cell-based. The note with it: DU-145, 72 h. An outline of the steps: (§1)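 MTT assay run 72 h. Seeding was ~1500 cells/well for DU145 and ~2500 cells/well for LNCaP, in RPMI 1640 with 5% FBS (DU145) or 10% FBS (LNCaP). Medium was changed after 24 h, then inhibitor added at 1–300 µM or 1–150 µM. MTT was added at 1 g/L final for 4 h and formazan dissolved in 2-propanol/HCl. Readings were relative to vehicle (water, 0.1% DMSO). IC50 was from at least two independent experiments.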

Series [4] has as its system DU-145. The experiment in a line: Cytotoxicity against human DU145 cells assessed as effect on live cells >10 uM after 1.5 hrs by propidium iodide-staining based FACS analysis. The format is cell-based. The note with it: du-145, 1.5 h. The essentials:
(§2)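 DU145 cells (200 000 per well) exposed to peptides in serum-free medium for 1.5 h at 1, 10, 50 and 100 µM, or 1, 10, 15, 20, 30, 50, 100 µM for the dose-response set. Cells trypsinized, washed, resuspended in PBS, PI added (final 10 µg/mL), fluorescence read by flow cytometry; IC50(PI) from the dose-response curve; at least two independent experiments.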

In series [5] the test system is LNCaP. The experiment in a line: Antiproliferative activity against human LNCAP cells after 72 hrs by MTT assay. The format is functional, cell-based. The essentials: as §1
Series [6] deals with T1, Proprotein convertase subtilisin/kexin type 6 (Homo sapiens, UniProt P29122).
T1 sequence (P29122 whole entry): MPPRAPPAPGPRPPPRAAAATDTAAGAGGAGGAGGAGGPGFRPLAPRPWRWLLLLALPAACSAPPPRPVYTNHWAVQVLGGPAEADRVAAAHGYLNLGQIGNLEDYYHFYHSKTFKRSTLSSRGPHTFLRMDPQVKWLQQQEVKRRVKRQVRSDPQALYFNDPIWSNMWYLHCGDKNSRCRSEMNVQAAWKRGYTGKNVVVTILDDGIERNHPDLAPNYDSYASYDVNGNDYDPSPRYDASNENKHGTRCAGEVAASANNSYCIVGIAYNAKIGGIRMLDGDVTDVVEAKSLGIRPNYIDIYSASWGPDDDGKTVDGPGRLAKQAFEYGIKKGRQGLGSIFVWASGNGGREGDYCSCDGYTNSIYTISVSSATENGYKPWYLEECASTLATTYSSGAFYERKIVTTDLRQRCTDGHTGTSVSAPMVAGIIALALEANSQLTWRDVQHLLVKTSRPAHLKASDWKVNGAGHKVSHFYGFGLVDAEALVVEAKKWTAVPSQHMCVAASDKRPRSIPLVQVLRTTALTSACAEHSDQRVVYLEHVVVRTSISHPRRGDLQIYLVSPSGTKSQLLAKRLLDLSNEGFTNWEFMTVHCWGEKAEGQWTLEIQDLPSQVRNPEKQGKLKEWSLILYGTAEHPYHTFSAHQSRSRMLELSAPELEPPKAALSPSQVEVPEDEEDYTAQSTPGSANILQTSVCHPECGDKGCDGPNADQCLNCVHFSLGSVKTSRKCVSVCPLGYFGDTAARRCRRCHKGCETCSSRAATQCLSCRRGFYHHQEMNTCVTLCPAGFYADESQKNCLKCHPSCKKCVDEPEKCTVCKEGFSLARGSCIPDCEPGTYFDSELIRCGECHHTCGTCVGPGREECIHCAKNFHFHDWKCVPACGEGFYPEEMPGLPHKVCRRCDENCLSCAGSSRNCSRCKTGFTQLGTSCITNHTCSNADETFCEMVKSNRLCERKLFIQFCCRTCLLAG
As to the kind of experiment: Inhibition of recombinant human PACE4 expressed in S2 insect cells using pyroGlu-Arg-Thr-Lys-Arg-AMC peptide as substrate after 1 hr by spectrofluorometry. An outline of the steps: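 Human recombinant PACE4 made in S2 insect cells and purified. Assay buffer 20 mM Bis-Tris pH 6.5, 1 mM CaCl2, 1.8 g/L BSA. Substrate 100 µM per well, inhibitors 0–10 µM, 2 units enzyme. Fluorescence (ex 370/em 460 nm) followed in real time for 1 h. Ki from IC50 by Cheng–Prusoff; duplicate or triplicate.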

Series [7] has as its system DU-145. The experiment in a line: Cytotoxicity against human DU145 cells assessed as effect on live cells up to 100 uM after 1.5 hrs by propidium iodide-staining based FACS analysis. Format: cell-based. The conditions noted are these: du-145, 1.5 h. An outline of the steps:
as §2

Series [8] has as its system LNCaP. The experiment in a line: Antiproliferative activity against human LNCAP cells up to 300 uM after 72 hrs by MTT assay relative to control. Format: functional. An outline of the steps:
as §1

In series [9] the test system is LNCaP. As to the kind of experiment: Antitumor activity against human LNCAP cells xenografted in nu mouse assessed as reduction in serum prostate-specific antigen levels at 2 mg/kg/day, iv administered at 24 hr intervals. More on the design: scale not given: the % may be the effect or the level left. Format: functional.
The test system of series [10] is LNCaP. As to the kind of experiment: Antitumor activity against human LNCAP cells xenografted in nu mouse assessed as reduction in tumor volume at 2 mg/kg/day, iv administered at 24 hr intervals. Format: functional. More on the design: scale not given: the % may be the effect or the level left.
Series [11] is described as follows: Half life in human plasma by ion chromatogram-based analysis. Format: ADME, cell-free. The essentials: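 Peptide at 50 µM was incubated at 37 °C in human serum from male AB plasma. At each time point, plasma was precipitated with MeOH containing Fmoc-Leu-OH internal standard, centrifuged and filtered. Samples were analysed by UPLC-MS. The peptide/standard ratio of total ion chromatogram peak area was expressed relative to 0 h.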

Series [12] can be described thus: Acute toxicity in iv dosed CD1 mouse measured within 5 mins post dose. Format: organism-based. The conditions noted are these: in vivo. An outline of the steps:
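Healthy CD1 mice received a single intravenous dose, given at various dose levels, to locate the toxicity threshold as a maximum tolerated dose (MTD).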

Where a SMILES comes first, the peptide text is derived from it. [ ]: non-standard residue; d: D form. The star is where a group is joined. NH(4-amidinobenzyl) = N=C(N)c1ccc(CN*)cc1 Where only a bound is given, the exact number is not on record here.

Furin, sequence (P09958 whole entry): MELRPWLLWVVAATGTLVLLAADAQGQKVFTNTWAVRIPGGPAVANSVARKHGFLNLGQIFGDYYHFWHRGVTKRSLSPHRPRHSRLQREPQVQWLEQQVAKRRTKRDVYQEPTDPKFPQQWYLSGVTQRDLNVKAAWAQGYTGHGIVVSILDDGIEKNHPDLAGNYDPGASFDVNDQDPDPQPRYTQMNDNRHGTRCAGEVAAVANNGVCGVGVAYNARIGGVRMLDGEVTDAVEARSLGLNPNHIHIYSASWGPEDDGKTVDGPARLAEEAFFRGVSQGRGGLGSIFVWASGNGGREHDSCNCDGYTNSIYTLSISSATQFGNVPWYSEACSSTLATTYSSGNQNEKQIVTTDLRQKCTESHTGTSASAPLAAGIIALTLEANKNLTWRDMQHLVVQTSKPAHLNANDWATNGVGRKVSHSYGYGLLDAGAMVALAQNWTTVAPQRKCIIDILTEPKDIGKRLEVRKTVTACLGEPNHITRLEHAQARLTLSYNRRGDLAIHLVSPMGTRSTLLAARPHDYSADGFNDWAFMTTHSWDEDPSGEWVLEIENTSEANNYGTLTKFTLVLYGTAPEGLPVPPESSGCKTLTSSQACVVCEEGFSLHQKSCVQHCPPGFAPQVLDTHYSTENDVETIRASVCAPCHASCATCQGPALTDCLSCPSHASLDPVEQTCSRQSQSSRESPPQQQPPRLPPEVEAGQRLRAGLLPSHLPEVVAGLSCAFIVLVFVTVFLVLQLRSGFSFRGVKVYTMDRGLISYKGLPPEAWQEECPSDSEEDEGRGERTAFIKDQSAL

In the case of Ac-LLLLRVKRW-NH2, in series [1], the Ratio Ki was found to be 4. The figures for the Ki in series [2] and in series [6] were 0.11 µM and 0.029 µM, respectively. Also, the IC50 in series [3] is 25 µM; in [5], 31 µM. Also, the Activity entry in [4] is recorded as “Toxic”.

Take Ac-LLLLRVKRR-NH2: the Ratio Ki in [1] was determined as 16. The Ki in series [2] amounted to 2.5 µM; in series [6] it was 0.16 µM. In series [3], this molecule displayed an IC50 of 71 µM. Besides, the results for the Activity result in [7] and in series [8] were “Non-Toxic” and under 50%, respectively.

Turning to `CC(=O)N[C@H](CC(C)C)C(=O)N[C@@H](CC(C)C)C(=O)N[C@@H](CC(C)C)C(=O)N[C@@H](CC(C)C)C(=O)N[C@@H](CCCNC(=N)N)C(=O)N[C@H](C(=O)N[C@@H](CCCCN)C(=O)NCc1ccc(C(=N)N)cc1)C(C)C` (Ac-[dL]LLLRVK-{NH(4-amidinobenzyl)}), the Ratio Ki in series [1] stood at 2. In series [5], this molecule displayed a concentration for half-maximal inhibition (IC50) of 45 µM. Also, the Activity in series [9] came out at 47%; in series [10] it was 60%. In series [11], this molecule showed a half-life of 1.7 h. In addition, the MTD at 5 min in [12] worked out at 10 mg/kg.

Regarding `CC(=O)N[C@H](CC(C)C)C(=O)N[C@@H](CC(C)C)C(=O)N[C@@H](CC(C)C)C(=O)N[C@@H](CC(C)C)C(=O)N[C@@H](CCCNC(=N)N)C(=O)N[C@H](C(=O)N[C@@H](CCCCN)C(=O)N[C@@H](CCCNC(=N)N)C(=O)NCCc1c[nH]c2ccccc12)C(C)C`, the Ratio Ki in [1] came out at 4. Besides, the Ki in series [2] stood at 0.28 µM; in series [6], 0.07 µM. Besides, the IC50 stood at 14 µM in series [3] and 18 µM in series [5]. Also, the Activity result in [4] is given as “Toxic”. In [11], the half-life is 0.8 h.
